Results published in ChEMBL document CHEMBL1781963, “Discovery of novel hepatoselective HMG-CoA reductase inhibitors for treating hypercholesterolemia: a bench-to-bedside case study on tissue selective drug distribution” (Bioorg Med Chem Lett, 2011).

Assays:
OATP1B3 [1] = target: T1, OATP1B3 (Homo sapiens, UniProt Q9NPD5); assay: Drug uptake by human hepatic OATP1B3 transporter expressed in HEK293 cells at 10 uM relative to wild-type HEK293 cells; assay type: ADME, cell-based; settings: HEK293 cells expressing OATP1B3, read-out: FC
T1 sequence (Q9NPD5 whole entry): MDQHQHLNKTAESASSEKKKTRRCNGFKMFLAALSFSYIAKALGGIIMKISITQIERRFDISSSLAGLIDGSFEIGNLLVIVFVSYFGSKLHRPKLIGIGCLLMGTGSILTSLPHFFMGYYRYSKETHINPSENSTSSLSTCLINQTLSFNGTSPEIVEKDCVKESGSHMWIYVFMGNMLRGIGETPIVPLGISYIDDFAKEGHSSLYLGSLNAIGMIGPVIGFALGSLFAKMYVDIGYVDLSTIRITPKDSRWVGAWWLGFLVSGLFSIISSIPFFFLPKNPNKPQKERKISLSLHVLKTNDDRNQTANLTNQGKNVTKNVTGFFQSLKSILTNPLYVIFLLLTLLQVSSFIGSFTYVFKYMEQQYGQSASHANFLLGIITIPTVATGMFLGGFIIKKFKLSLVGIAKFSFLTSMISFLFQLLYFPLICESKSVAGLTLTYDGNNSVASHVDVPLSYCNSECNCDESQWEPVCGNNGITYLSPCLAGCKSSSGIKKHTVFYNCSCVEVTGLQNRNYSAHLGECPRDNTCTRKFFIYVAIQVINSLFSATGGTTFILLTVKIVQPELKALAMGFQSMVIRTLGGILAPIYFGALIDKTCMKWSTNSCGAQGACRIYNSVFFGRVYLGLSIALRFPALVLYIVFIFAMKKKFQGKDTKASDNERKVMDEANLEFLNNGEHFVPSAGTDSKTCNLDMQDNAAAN
Method in brief: (§1)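 Individual hepatic OATP transporters were over-expressed in CHO or HEK293 cells: rat rOatp1a1, rOatp1a4 and rOatp1b2, and human hOATP1B1, hOATP1B3 and hOATP2B1. Substrate uptake is expressed as fold difference relative to the wild-type parental line. Rosuvastatin/pravastatin served as positive control and midazolam as negative control in each assay.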

Syrian golden hamster = assay: Inhibition of cholesterol synthesis in golden syrian hamster assessed as reduction of [14C]-cholesterol level at 10 mg/kg, po followed by 2 hrs after treated with 80 uCi, ip of [14C]-sodium acetate measured after 4 hrs by liquid scintillation counting relative to control; assay type: functional; settings: Mesocricetus auratus
Method in brief: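 Hamsters dosed po at 10 mg/kg at t = 0 h. Intraperitoneal 14C sodium acetate at t = 2 h, blood drawn at t = 4 h for 14C cholesterol. Percent inhibition vs untreated controls, n = 8/group.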

OATP1A4 [2] = target: T2, OATP1A4 (Rattus norvegicus, UniProt O35913); assay: Drug uptake by rat hepatic OATP1A4 transporters expressed in CHO cells at 10 uM relative to wild type CHO cells; assay type: ADME, cell-based; settings: CHO cells expressing rat OATP1A4, read-out: FC; method in brief: as §1
T2 sequence (O35913 whole entry): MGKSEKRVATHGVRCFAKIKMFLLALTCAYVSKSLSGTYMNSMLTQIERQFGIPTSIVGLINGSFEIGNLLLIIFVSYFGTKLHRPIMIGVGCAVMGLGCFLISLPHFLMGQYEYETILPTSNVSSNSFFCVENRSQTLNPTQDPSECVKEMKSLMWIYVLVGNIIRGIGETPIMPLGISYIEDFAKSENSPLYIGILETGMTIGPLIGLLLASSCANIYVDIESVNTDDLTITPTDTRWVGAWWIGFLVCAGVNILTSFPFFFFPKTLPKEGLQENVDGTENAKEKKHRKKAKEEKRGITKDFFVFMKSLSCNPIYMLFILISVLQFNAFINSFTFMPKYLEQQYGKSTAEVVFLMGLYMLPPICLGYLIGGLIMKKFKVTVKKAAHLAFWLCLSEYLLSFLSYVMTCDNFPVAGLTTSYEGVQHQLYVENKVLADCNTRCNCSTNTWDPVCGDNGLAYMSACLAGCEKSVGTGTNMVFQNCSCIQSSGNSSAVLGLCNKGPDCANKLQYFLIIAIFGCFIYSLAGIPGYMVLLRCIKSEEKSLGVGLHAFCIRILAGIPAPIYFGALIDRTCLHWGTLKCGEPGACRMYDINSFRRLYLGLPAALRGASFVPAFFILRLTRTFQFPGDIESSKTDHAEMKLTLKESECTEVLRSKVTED

[3] = Fraction unbound in rat liver at 1 uM; assay type: ADME, tissue-based
Method in brief: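 Unbound fraction in rat liver tissue, measured at 1 μM drug.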

OATP1B3 [4] = target: T1, OATP1B3; assay: Drug uptake by human hepatic OATP1B3 transporter expressed in HEK293 cells at 1 uM relative to wild-type HEK293 cells; assay type: ADME, cell-based; settings: HEK293 cells expressing human OATP1B3, read-out: FC; method in brief: as §1
Hepatocyte = assay: Drug uptake in sandwich-cultured human hepatocytes assessed per mg of protein at 1 uM; assay type: ADME, cell-based
Method in brief: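 Rat or human hepatocytes were cultured in sandwich configuration with a Matrigel overlay and compound uptake was measured. Active uptake was assessed by inhibition with the pan-OATP inhibitor rifamycin SV. Rosuvastatin/pravastatin served as positive control and midazolam as negative control.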

OATP1A4 [5] = target: T2, OATP1A4; assay: Drug uptake by rat hepatic OATP1A4 transporters expressed in CHO cells at 1 uM relative to wild type CHO cells; assay type: ADME, cell-based; settings: CHO cells expressing rat OATP1A4, read-out: FC; method in brief: as §1
[6] = Fraction unbound in rat plasma at 0.5 ug/ml; assay type: ADME, cell-free
Method in brief: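 Unbound fraction in rat, dog or human plasma, measured at a drug concentration of 0.5 μg/mL.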

OATP1B2 [7] = target: T3, OATP1B2 (Rattus norvegicus, UniProt Q9QZX8); assay: Drug uptake by rat hepatic OATP1B2 transporters expressed in CHO cells at 1 uM relative to wild type CHO cells; assay type: ADME, cell-based; settings: CHO cells expressing rat OATP1B2, read-out: FC; method in brief: as §1
T3 sequence (Q9QZX8 whole entry): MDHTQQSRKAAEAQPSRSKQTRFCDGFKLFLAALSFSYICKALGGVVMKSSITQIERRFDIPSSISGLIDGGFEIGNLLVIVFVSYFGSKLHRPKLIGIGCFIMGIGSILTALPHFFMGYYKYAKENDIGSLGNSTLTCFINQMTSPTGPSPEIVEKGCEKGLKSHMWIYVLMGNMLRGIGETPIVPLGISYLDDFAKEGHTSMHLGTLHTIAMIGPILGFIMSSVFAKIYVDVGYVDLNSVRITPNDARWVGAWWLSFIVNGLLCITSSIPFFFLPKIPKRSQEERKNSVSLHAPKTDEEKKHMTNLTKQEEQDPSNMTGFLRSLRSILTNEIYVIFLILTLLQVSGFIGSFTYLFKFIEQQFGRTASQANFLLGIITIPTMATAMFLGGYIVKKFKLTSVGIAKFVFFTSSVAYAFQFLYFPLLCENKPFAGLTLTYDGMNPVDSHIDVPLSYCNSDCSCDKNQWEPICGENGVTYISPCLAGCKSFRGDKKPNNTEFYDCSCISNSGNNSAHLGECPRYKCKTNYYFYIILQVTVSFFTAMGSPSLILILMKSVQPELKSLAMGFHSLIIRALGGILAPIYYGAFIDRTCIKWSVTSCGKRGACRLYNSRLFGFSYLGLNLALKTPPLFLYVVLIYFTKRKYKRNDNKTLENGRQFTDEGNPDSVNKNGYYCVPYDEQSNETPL

OATP1B2 [8] = target: T3, OATP1B2; assay: Drug uptake by rat hepatic OATP1B2 transporters expressed in CHO cells at 10 uM relative to wild type CHO cells; assay type: ADME, cell-based; settings: CHO cells expressing rat OATP1B2, read-out: FC; method in brief: as §1

SMILES: CC(C)c1nc(N(C)S(C)(=O)=O)nc(-c2ccc(F)cc2)c1/C=C/[C@@H](O)C[C@@H](O)CC(=O)O [ROSUVASTATIN]
- uptake ratio at 10 µM (OATP1B3 [1]): 11.1
- inhibition in vivo at 10 mg/kg (Syrian golden hamster): -76%
- uptake ratio at 10 µM (OATP1A4 [2]): 17.3
- fraction unbound at 1 µM [3]: 0.17
- uptake ratio at 1 µM (OATP1B3 [4]): 3.7
- Drug uptake (Hepatocyte): 8 pmol/min/mg
- uptake ratio at 1 µM (OATP1A4 [5]): 8.6
- fraction unbound at 0.5 ug/ml [6]: 0.06

SMILES: CC[C@H](C)C(=O)O[C@H]1C[C@H](O)C=C2C=C[C@H](C)[C@H](CC[C@@H](O)C[C@@H](O)CC(=O)O)[C@H]21 [PRAVASTATIN]
- uptake ratio at 1 µM (OATP1B2 [7]): 3.6
- uptake ratio at 10 µM (OATP1B3 [1]): 32.8
- uptake ratio at 10 µM (OATP1A4 [2]): 1.8
- uptake ratio at 1 µM (OATP1B3 [4]): 13
- uptake ratio at 1 µM (OATP1A4 [5]): 1.5
- uptake ratio at 10 µM (OATP1B2 [8]): 7

SMILES: O=C([O-])C[C@H](O)C[C@H](O)CCn1c(-c2ccc(F)cc2)nc(C(=O)NCc2cccc(F)c2)c1C1CC1.[Na+]
- uptake ratio at 1 µM (OATP1B2 [7]): 1.8
- uptake ratio at 10 µM (OATP1B3 [1]): 36.4
- inhibition in vivo at 10 mg/kg (Syrian golden hamster): -68%
- uptake ratio at 10 µM (OATP1A4 [2]): 7.3
- fraction unbound at 1 µM [3]: 0.23
- uptake ratio at 1 µM (OATP1B3 [4]): 34.5
- Drug uptake (Hepatocyte): 1.5 pmol/min/mg
- uptake ratio at 1 µM (OATP1A4 [5]): 4.4
- uptake ratio at 10 µM (OATP1B2 [8]): 1.7
- fraction unbound at 0.5 ug/ml [6]: 0.15

SMILES: Cc1ccc(CNC(=O)c2nn(-c3ccc(F)cc3)c(CC[C@@H](O)C[C@@H](O)CC(=O)O)c2C(C)C)cc1
- uptake ratio at 1 µM (OATP1B2 [7]): 2.9
- uptake ratio at 10 µM (OATP1B3 [1]): 5
- inhibition in vivo at 10 mg/kg (Syrian golden hamster): -74%
- uptake ratio at 10 µM (OATP1A4 [2]): 3
- fraction unbound at 1 µM [3]: 0.052
- uptake ratio at 1 µM (OATP1B3 [4]): 11.1
- Drug uptake (Hepatocyte): 7.8 pmol/min/mg
- uptake ratio at 1 µM (OATP1A4 [5]): 2.7
- uptake ratio at 10 µM (OATP1B2 [8]): 2.6
- fraction unbound at 0.5 ug/ml [6]: 0.016

SMILES: Cc1ncc2n1-c1ccc(Cl)cc1C(c1ccccc1F)=NC2 [MIDAZOLAM]
- uptake ratio at 1 µM (OATP1B2 [7]): 1.1
- uptake ratio at 10 µM (OATP1B3 [1]): 1.1
- uptake ratio at 10 µM (OATP1A4 [2]): 0.82
- uptake ratio at 1 µM (OATP1B3 [4]): 0.9
- uptake ratio at 1 µM (OATP1A4 [5]): 0.93
- uptake ratio at 10 µM (OATP1B2 [8]): 1.3
